Data set [1] in a line: Metabolic stability in human liver microsomes assessed as intrinsic clearance at 1 uM measured upto 60 mins by HPLC-MS/MS analysis. Conditions: read-out: CLH. Type of data set: ADME, Microsome. In a few lines: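 Intrinsic clearance derived from the microsomal in vitro half-life as (0.693/t1/2) × (mL incubation/mg microsomes) × (45 mg microsomes/g liver) × (20 g liver/kg body weight). Expressed in mL min–1 kg–1.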
In general terms: Liver microsomes are a subcellular fraction often used to study metabolism.

The nature of data set [2]: Glutathione reactivity of compound assessed as GSH adduct formation incubated for 24 hrs by HPLC-MS analysis. Type of data set: physicochemical. Further details: concentration or dose not given beside the values. An outline of the steps: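 Compounds incubated 24 h with GSH in 1:100 molar excess, then analysed by HPLC–MS/MS in full-scan mode. Both the singly charged [M + H]+ and doubly charged [M + 2H]2+ conjugate ions were monitored. Percentage conjugate = (sum of both conjugate ion peak areas)/(parent [M + H]+ peak area).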

Data set [3] can be described thus: Metabolic stability in human liver microsomes assessed as half life at 1 uM measured upto 60 mins by HPLC-MS/MS analysis. Type of data set: ADME, Microsome. An outline of the steps:
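Half-life of the compound in human liver microsomes, expressed in minutes. Reported as mean ± SD, n = 3.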

A short description of data set [4]: Kinetic solubility of compound in PBS at pH 7.4 incubated for 4 hrs by HPLC-MS/MS analysis. Format: physicochemical. As to conditions: read-out: Kinetic_solubility.
Data set [5] is described as follows: Kinetic solubility of compound in water incubated for 4 hrs by HPLC-MS/MS analysis. Format: physicochemical. As to conditions: read-out: Kinetic_solubility.
The subject of data set [6] is Mycobacterium tuberculosis. Briefly: Antimycobacterial activity against Mycobacterium tuberculosis assessed as reduction in bacterial growth by microdilution method. Type of data set: functional.
The subject of data set [7] is Mycobacterium tuberculosis. As to the kind of experiment: Antimycobacterial activity against Mycobacterium tuberculosis H37Rv ATCC 27294 assessed as reduction in bacterial growth incubated for […] by alamar blue assay. Format: functional.
The subject of data set [8] is Mycobacterium tuberculosis. Briefly: Antimycobacterial activity against Mycobacterium tuberculosis assessed as reduction in bacterial growth incubated for 21 days by REMA assay. Type of data set: functional. Conditions: 504 h.
For a further data set, the system named is Vero. As to the kind of experiment: Cytotoxicity against African green monkey Vero cells. As to conditions: chlorocebus sabaeus. Type of data set: cell-based.

In brackets after ≈: the same amount, converted by molar mass. Where only a bound is given, the exact number is not on record here.

Usually half-life stands for the time in which the quantity being followed falls by half. Usually MIC stands for the least concentration at which growth counts as inhibited.

For `CCOC(=O)c1cc(-c2csc(Nc3ccc(C)cc3)n2)on1`, in [1], the CLint scaled at 1 µM came out at 189 mL/min/kg. Moreover, in data set [2], the Activity came out at 3.7%. For the same compound, the half-life at 1 µM in data set [3] came out at 3.3 min. For the same compound, the solubility kinetic at 4 h was 27.7 µM (≈ 9.12 µg/mL) in data set [4] and 54.9 µM (≈ 18.1 µg/mL) in data set [5]. Also, in data set [6], the minimum inhibitory concentration (MIC) is 1.5 µM (≈ 0.494 µg/mL).
For the compound `Cc1ccc(Nc2nc(-c3cc(C(=O)Nc4ccccn4)no3)cs2)cc1`, in data set [1], the CLint scaled at 1 µM came to 38.8 mL/min/kg. The Activity in data set [2] amounted to 7.1%. Further, the half-life at 1 µM in [3] came to 16.1 min. Also, the solubility kinetic at 4 h in data set [4] was determined as 2.4 µM (≈ 0.906 µg/mL); in [5], 2.9 µM (≈ 1.09 µg/mL). In addition, the MIC in data set [6] stood at 0.16 µM (≈ 0.0604 µg/mL).
For `Cc1ccc(Nc2nc(-c3cc(C(F)(F)F)ccc3F)cs2)cc1`, the CLint scaled at 1 µM in data set [1] is 27.9 mL/min/kg. In addition, the Activity in [2] is recorded as 10.4%. The minimal inhibitory concentration (MIC) in data set [7] was determined as 27.5 µM (≈ 9.69 µg/mL). For the same compound, the half-life at 1 µM in data set [3] came to 22.4 min. The solubility kinetic at 4 h in data set [4] was found to be 7.5 µM (≈ 2.64 µg/mL); in data set [5], 24 µM (≈ 8.46 µg/mL).
As for `COc1ccc(-c2coc(Nc3ccc(C)cc3)n2)cc1`, in data set [1], the CLint scaled at 1 µM came to 29.9 mL/min/kg. Further, the Activity in data set [2] is recorded as 14.2%. The MIC in data set [7] is above 100 µM. For the same compound, in [3], the half-life at 1 µM amounted to 20.9 min. Also, the solubility kinetic at 4 h is 1.1 µM (≈ 0.308 µg/mL) in data set [4] and 0.7 µM (≈ 0.196 µg/mL) in data set [5].
With `COc1ccc(-c2csc(Nc3ccc(C)cc3)n2)cc1`, the CLint scaled at 1 µM in [1] was 42.9 mL/min/kg. In addition, the Activity in [2] is reported as 13.9%. In data set [7], the minimum inhibitory concentration (MIC) stood at 13 µM (≈ 3.85 µg/mL). In addition, in data set [3], the half-life at 1 µM is 14.5 min. The values for the solubility kinetic at 4 h in data set [4] and in [5] were 1.2 µM (≈ 0.356 µg/mL) and 20 µM (≈ 5.93 µg/mL), respectively.
Consider `Cc1ccc(Nc2nc(-c3cc(C(F)(F)F)ccc3F)co2)cc1`, for which the CLint scaled at 1 µM in data set [1] is 27.6 mL/min/kg. The Activity in data set [2] is given as 14.2%. The MIC in data set [7] is 12.3 µM (≈ 4.14 µg/mL). Also, in [3], the half-life at 1 µM was 22.6 min. Moreover, the solubility kinetic at 4 h came out at 5.9 µM (≈ 1.98 µg/mL) in [4] and 5.2 µM (≈ 1.75 µg/mL) in data set [5].
Regarding `Cc1ccc(Nc2nc(-c3cc(C(=O)Nc4ccccn4)no3)co2)cc1`, in data set [1], the CLint scaled at 1 µM was determined as 41.5 mL/min/kg. Besides, the values for the Activity (in data set [2]; with Vero) were 2.1% and “Non-Toxic”, respectively. In addition, the MIC in data set [8] worked out at 6.9 µM (≈ 2.49 µg/mL). Moreover, in data set [3], the half-life at 1 µM worked out at 15 min. Moreover, the solubility kinetic at 4 h in [4] was found to be 9.3 µM (≈ 3.36 µg/mL); in [5], 24 µM (≈ 8.67 µg/mL).
Consider `CCOC(=O)c1cc(-c2coc(Nc3ccc(C)cc3)n2)on1`, for which the CLint scaled at 1 µM in data set [1] came out at 226 mL/min/kg. Besides, the Activity was 15.8% in data set [2] and “Non-Toxic” with Vero. The MIC in data set [7] came out at 2.3 µM (≈ 0.721 µg/mL). Also, in data set [3], the half-life at 1 µM was determined as 2.7 min. Besides, the values for the solubility kinetic at 4 h in [4] and in data set [5] were 6.8 µM (≈ 2.13 µg/mL) and 9.1 µM (≈ 2.85 µg/mL), respectively.

These data come from ChEMBL document CHEMBL4619794, “2-Aminooxazole as a Novel Privileged Scaffold in Antitubercular Medicinal Chemistry” (ACS Med Chem Lett, 2020).
